In brackets after ≈: the same amount, converted by molar mass.

Holding throughout (assay type): functional
The subject of test [1] is Staphylococcus aureus. The test is described as follows: Antibacterial activity against 10^5 CFU/mL Staphylococcus aureus RN4220 assessed as inhibition of bacterial growth after 24 hrs by microtiter enzyme-linked immunosorbent assay. Particulars: RN4220, 24 h.
Test [2] has as its system Staphylococcus aureus. The test is described as follows: Antibacterial activity against 10^5 CFU/mL Staphylococcus aureus KCTC 503 assessed as inhibition of bacterial growth after 24 hrs by microtiter enzyme-linked immunosorbent assay. Particulars: KCTC 503, 24 h.
Test [3] has as its system Escherichia coli. The test is described as follows: Antibacterial activity against 10^5 CFU/mL Escherichia coli 1356 assessed as inhibition of bacterial growth after 24 hrs by microtiter enzyme-linked immunosorbent assay. The conditions noted are these: Escherichia coli, 1356, 24 h.
Test [4] concerns Escherichia coli. The test is described as follows: Antibacterial activity against 10^5 CFU/mL Escherichia coli 1682 assessed as inhibition of bacterial growth after 24 hrs by microtiter enzyme-linked immunosorbent assay. The conditions noted are these: Escherichia coli, 1682, 24 h.
Test [5] has as its system Staphylococcus aureus. The test is described as follows: Antibacterial activity against 10^5 CFU/mL methicillin-resistant Staphylococcus aureus CCARM 3167 assessed as inhibition of bacterial growth after 24 hrs by microtiter enzyme-linked immunosorbent assay. The conditions noted are these: CCARM 3167, 24 h. An outline of the steps: (§1)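 Broth microdilution MIC. Bacteria grown to mid-log phase in Mueller-Hinton broth, diluted 1000-fold, and inoculated at 10⁵ CFU/mL in MHB, 0.2 mL/well in 96-well plates. Compounds dissolved in DMSO, final DMSO not exceeding 0.05%, in serial dilutions. Oxacillin and norfloxacin served as positive controls. MIC is the lowest concentration giving complete growth inhibition after 24 h at 37 °C.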

Test [6] concerns Staphylococcus aureus. The test is described as follows: Antibacterial activity against 10^5 CFU/mL methicillin-resistant Staphylococcus aureus CCARM 3506 assessed as inhibition of bacterial growth after 24 hrs by microtiter enzyme-linked immunosorbent assay. The conditions noted are these: CCARM 3506, 24 h. An outline of the steps:
as §1

In test [7] the test system is Staphylococcus aureus. The test is described as follows: Antibacterial activity against 10^5 CFU/mL quinolone-resistant Staphylococcus aureus CCARM 3505 assessed as inhibition of bacterial growth after 24 hrs by microtiter enzyme-linked immunosorbent assay. The conditions noted are these: CCARM 3505, 24 h. Summed up:
as §1

In test [8] the test system is Staphylococcus aureus. The test is described as follows: Antibacterial activity against 10^5 CFU/mL quinolone-resistant Staphylococcus aureus CCARM 3519 assessed as inhibition of bacterial growth after 24 hrs by microtiter enzyme-linked immunosorbent assay. The conditions noted are these: CCARM 3519, 24 h. An outline of the steps:
as §1

Take `COC(=O)c1ccc(CN2C(=O)S/C(=C\c3ccc(/C=C/C(=O)c4ccccc4O)cc3)C2=O)cc1`: the minimum inhibitory concentration (MIC) in test [1], in test [2], in test [3] and in test [4] was > 64 µg/mL each time.
For the compound `COC(=O)c1ccc(CN2C(=O)S/C(=C\c3ccc(/C=C/C(=O)c4cccc(O)c4)cc3)C2=O)cc1`, the minimum inhibitory concentration (MIC) in test [1], in test [2], in test [3] and in test [4] was > 64 µg/mL each time.
Turning to `COC(=O)c1ccc(CN2C(=O)S/C(=C\c3ccc(/C=C/C(=O)c4ccccc4OC)cc3)C2=O)cc1`, the MIC in test [1], in test [2], in test [3] and in test [4] was > 64 µg/mL throughout.
As for `COC(=O)c1ccc(CN2C(=O)S/C(=C\c3ccc(/C=C/C(=O)c4cccc(OC)c4)cc3)C2=O)cc1`, the minimum inhibitory concentration (MIC) in test [1], in test [2], in test [3] and in test [4] was > 64 µg/mL throughout.
For the compound `COC(=O)c1ccc(CN2C(=O)S/C(=C\c3ccc(/C=C/C(=O)c4cccc(Br)c4)cc3)C2=O)cc1`, the MIC in test [1], in test [2], in test [3] and in test [4] was > 64 µg/mL in each case.
With `COC(=O)c1ccc(CN2C(=O)S/C(=C\c3ccc(/C=C/C(=O)c4ccc(Br)cc4)cc3)C2=O)cc1`, the minimum inhibitory concentration (MIC) in test [1], in test [2], in test [3] and in test [4] was > 64 µg/mL throughout.
For the compound `COC(=O)c1ccc(CN2C(=O)S/C(=C\c3ccc(/C=C/C(=O)c4ccc(Cl)cc4)cc3)C2=O)cc1`, the MIC in test [1], in test [2], in test [3] and in test [4] was > 64 µg/mL each time.
`COC(=O)c1ccc(CN2C(=O)S/C(=C\c3ccc(/C=C/C(=O)c4ccccc4Br)cc3)C2=O)cc1`: the minimal inhibitory concentration (MIC) in test [1], in test [2], in test [3] and in test [4] was > 64 µg/mL in each case.
Regarding `COC(=O)c1ccc(CN2C(=O)S/C(=C\c3ccc(/C=C/C(=O)c4ccccc4Cl)cc3)C2=O)cc1`, the MIC in test [1], in test [2], in test [3] and in test [4] was > 64 µg/mL each time.
Consider `COC(=O)c1ccc(CN2C(=O)S/C(=C\c3ccc(/C=C/C(=O)c4cccc(Cl)c4)cc3)C2=O)cc1`, for which the MIC in test [1], in test [2], in test [3] and in test [4] was > 64 µg/mL each time.
`COC(=O)c1ccc(CN2C(=O)S/C(=C\c3ccc(/C=C/C(=O)c4ccccc4F)cc3)C2=O)cc1`: the MIC in test [1], in test [2], in test [3] and in test [4] was > 64 µg/mL in each case.
`COC(=O)c1ccc(CN2C(=O)S/C(=C\c3ccc(/C=C/C(=O)c4ccc(F)cc4)cc3)C2=O)cc1`: the minimal inhibitory concentration (MIC) in test [1], in test [2], in test [3] and in test [4] was > 64 µg/mL throughout.
With `COC(=O)c1ccc(CN2C(=O)S/C(=C\c3ccc(/C=C/C(=O)c4ccc(C)cc4C)cc3)C2=O)cc1`, the MIC in test [1], in test [2], in test [3] and in test [4] was > 64 µg/mL throughout.
With `COC(=O)c1ccc(CN2C(=O)S/C(=C\c3ccc(/C=C/C(=O)c4ccc(Cl)cc4Cl)cc3)C2=O)cc1`, the MIC in test [1], in test [2], in test [3] and in test [4] was > 64 µg/mL in each case.
Regarding `COC(=O)c1ccc(CN2C(=O)S/C(=C\c3ccc(/C=C/C(=O)c4ccccc4)cc3)C2=O)cc1`, the MIC in test [1], in test [2], in test [3] and in test [4] was > 64 µg/mL each time.
As for `COC(=O)c1ccc(CN2C(=O)S/C(=C\c3ccc(/C=C/C(=O)c4ccc5ccccc5c4)cc3)C2=O)cc1`, the minimal inhibitory concentration (MIC) in test [1], in test [2], in test [3] and in test [4] was > 64 µg/mL throughout.
Consider `COC(=O)c1ccc(CN2C(=O)S/C(=C\c3ccc(/C=C/C(=O)c4ccc(C)cc4)cc3)C2=O)cc1`, for which the MIC in test [1], in test [2], in test [3] and in test [4] was > 64 µg/mL in each case.
As for `O=C(O)c1ccc(CN2C(=O)S/C(=C\c3ccc(/C=C/C(=O)c4ccc5ccccc5c4)cc3)C2=O)cc1`, the minimum inhibitory concentration (MIC) in test [1], in test [2], in test [3] and in test [4] was > 64 µg/mL throughout.
As to `Cc1ccc(C(=O)/C=C/c2ccc(/C=C3\SC(=O)N(Cc4ccc(C(=O)O)cc4)C3=O)cc2)cc1`, the minimal inhibitory concentration (MIC) in test [1], in test [2], in test [3] and in test [4] was > 64 µg/mL in each case.
Take `Cc1ccc(C(=O)/C=C/c2ccc(/C=C3\SC(=O)N(Cc4ccc(C(=O)O)cc4)C3=O)cc2)c(C)c1`: the MIC in test [1], in test [2], in test [3] and in test [4] was > 64 µg/mL each time.
As for `O=C(O)c1ccc(CN2C(=O)S/C(=C\c3ccc(/C=C/C(=O)c4ccc(Cl)cc4Cl)cc3)C2=O)cc1`, the MIC in test [1], in test [2], in test [3] and in test [4] was > 64 µg/mL in each case.
Turning to `O=C(O)c1ccc(CN2C(=O)S/C(=C\c3ccc(/C=C/C(=O)c4ccccc4F)cc3)C2=O)cc1`, the MIC in test [1], in test [2], in test [3] and in test [4] was > 64 µg/mL throughout.
Regarding `O=C(O)c1ccc(CN2C(=O)S/C(=C\c3ccc(/C=C/C(=O)c4ccc(F)cc4)cc3)C2=O)cc1`, the MIC in test [1], in test [2], in test [3] and in test [4] was > 64 µg/mL each time.
As for `O=C(O)c1ccc(CN2C(=O)S/C(=C\c3ccc(/C=C/C(=O)c4ccccc4Cl)cc3)C2=O)cc1`, the minimal inhibitory concentration (MIC) is 1 µg/mL (≈ 1.98 µM) in test [1]; 2 µg/mL (≈ 3.97 µM) in test [2]; > 64 µg/mL in test [3]; > 64 µg/mL in test [4]; 1 µg/mL (≈ 1.98 µM) in test [5]; 1 µg/mL (≈ 1.98 µM) in test [6]. For the same compound, the MIC in test [7] and in test [8] was 2 µg/mL (≈ 3.97 µM) in each case.
Regarding `O=C(O)c1ccc(CN2C(=O)S/C(=C\c3ccc(/C=C/C(=O)c4cccc(Cl)c4)cc3)C2=O)cc1`, the MIC in test [1], in test [2], in test [3] and in test [4] was > 64 µg/mL throughout.
For `O=C(O)c1ccc(CN2C(=O)S/C(=C\c3ccc(/C=C/C(=O)c4ccc(Cl)cc4)cc3)C2=O)cc1`, the MIC in test [1], in test [2], in test [3] and in test [4] was > 64 µg/mL each time.
As for `O=C(O)c1ccc(CN2C(=O)S/C(=C\c3ccc(/C=C/C(=O)c4cccc(Br)c4)cc3)C2=O)cc1`, the MIC in test [1], in test [2], in test [3] and in test [4] was > 64 µg/mL throughout.
For `O=C(O)c1ccc(CN2C(=O)S/C(=C\c3ccc(/C=C/C(=O)c4ccc(Br)cc4)cc3)C2=O)cc1`, the MIC in test [1], in test [2], in test [3] and in test [4] was > 64 µg/mL throughout.
Regarding `COc1cccc(C(=O)/C=C/c2ccc(/C=C3\SC(=O)N(Cc4ccc(C(=O)O)cc4)C3=O)cc2)c1`, the MIC in test [1], in test [2], in test [3] and in test [4] was > 64 µg/mL in each case.
As for `COc1ccc(C(=O)/C=C/c2ccc(/C=C3\SC(=O)N(Cc4ccc(C(=O)O)cc4)C3=O)cc2)cc1`, the MIC in test [1], in test [2], in test [3] and in test [4] was > 64 µg/mL throughout.
For `O=C(O)c1ccc(CN2C(=O)S/C(=C\c3ccc(/C=C/C(=O)c4ccccc4O)cc3)C2=O)cc1`, the MIC in test [1], in test [2], in test [3] and in test [4] was > 64 µg/mL each time.
As for `O=C(O)c1ccc(CN2C(=O)S/C(=C\c3ccc(/C=C/C(=O)c4ccc(O)cc4)cc3)C2=O)cc1`, the MIC in test [1], in test [2], in test [3] and in test [4] was > 64 µg/mL in each case.
`COC(=O)c1ccc(CN2C(=O)S/C(=C\c3ccc(/C=C/C(=O)c4ccc(O)cc4)cc3)C2=O)cc1`: the minimum inhibitory concentration (MIC) in test [1], in test [2], in test [3] and in test [4] was > 64 µg/mL throughout.
Turning to `COC(=O)c1ccc(CN2C(=O)S/C(=C\c3ccc(/C=C/C(=O)c4ccc(OC)cc4)cc3)C2=O)cc1`, the MIC in test [1], in test [2], in test [3] and in test [4] was > 64 µg/mL each time.

The term MIC denotes the smallest concentration in the dilution series that meets the test's criterion for growth inhibition.

Values taken from ChEMBL document CHEMBL1806444, “Synthesis of new chalcone derivatives bearing 2,4-thiazolidinedione and benzoic acid moieties as potential anti-bacterial agents” (2011).
